The values that follow come from ChEMBL document CHEMBL3603779, “Identification and Optimization of Benzimidazole Sulfonamides as Orally Bioavailable Sphingosine 1-Phosphate Receptor 1 Antagonists with in Vivo Activity” (J Med Chem, 2015).

Active and inactive are the calls of the source. No cut-off for these calls is given here. Bounds are passed on as bounds.

Data set [1] is described as follows: Half life in Han Wistar rat at 3 mg/kg, iv by LCMS/MS method. It counts as ADME, organism-based. The conditions noted are these: in vivo.
Data set [2] in a line: Volume of distribution at steady state in beagle dog at 2.5 mg/kg, iv. Format: ADME, organism-based, Canis lupus familiaris. Particulars: in vivo, read-out: Vdss.
Data set [3] has as its system Calu-6. In words: Increase in pulmonary vascular permeability in tumor of human Calu6 cells xenografted NCr mouse assessed as induction of capillary leakage in at 20 mg/kg, po by Evans blue dye assay. It counts as functional, organism-based.
Data set [4] can be described thus: Half life in beagle dog at 2.5 mg/kg, iv by LCMS/MS method. Format: ADME, organism-based, Canis lupus familiaris. The conditions noted are these: in vivo.
A short description of data set [5]: Clearance in Han Wistar rat at 3 mg/kg, iv by LCMS/MS method. The conditions noted are these: in vivo. It counts as ADME, organism-based.
Data set [6] is described as follows: Oral bioavailability in beagle dog at 10 mg/kg by LCMS/MS method. It counts as ADME, organism-based, Canis lupus familiaris. Particulars: in vivo.
The test system of data set [7] is COLO 205. In words: Increase in pulmonary vascular permeability in tumor of human COLO205 cells xenografted NCr mouse assessed as induction of capillary leakage in at 20 mg/kg, po by Evans blue dye assay. It counts as functional, organism-based.
The nature of data set [8]: Volume of distribution at steady state in Han Wistar rat at 3 mg/kg, iv by LCMS/MS method. It counts as ADME, organism-based. Particulars: in vivo, read-out: Vdss.
The nature of data set [9]: Clearance in beagle dog at 2.5 mg/kg, iv by LCMS/MS method. It counts as ADME, organism-based, Canis lupus familiaris. The conditions noted are these: in vivo.
The target in data set [10] is Voltage-gated inwardly rectifying potassium channel KCNH2 (Homo sapiens, UniProt Q12809).
Sequence of Voltage-gated inwardly rectifying potassium channel KCNH2 (Q12809 whole entry): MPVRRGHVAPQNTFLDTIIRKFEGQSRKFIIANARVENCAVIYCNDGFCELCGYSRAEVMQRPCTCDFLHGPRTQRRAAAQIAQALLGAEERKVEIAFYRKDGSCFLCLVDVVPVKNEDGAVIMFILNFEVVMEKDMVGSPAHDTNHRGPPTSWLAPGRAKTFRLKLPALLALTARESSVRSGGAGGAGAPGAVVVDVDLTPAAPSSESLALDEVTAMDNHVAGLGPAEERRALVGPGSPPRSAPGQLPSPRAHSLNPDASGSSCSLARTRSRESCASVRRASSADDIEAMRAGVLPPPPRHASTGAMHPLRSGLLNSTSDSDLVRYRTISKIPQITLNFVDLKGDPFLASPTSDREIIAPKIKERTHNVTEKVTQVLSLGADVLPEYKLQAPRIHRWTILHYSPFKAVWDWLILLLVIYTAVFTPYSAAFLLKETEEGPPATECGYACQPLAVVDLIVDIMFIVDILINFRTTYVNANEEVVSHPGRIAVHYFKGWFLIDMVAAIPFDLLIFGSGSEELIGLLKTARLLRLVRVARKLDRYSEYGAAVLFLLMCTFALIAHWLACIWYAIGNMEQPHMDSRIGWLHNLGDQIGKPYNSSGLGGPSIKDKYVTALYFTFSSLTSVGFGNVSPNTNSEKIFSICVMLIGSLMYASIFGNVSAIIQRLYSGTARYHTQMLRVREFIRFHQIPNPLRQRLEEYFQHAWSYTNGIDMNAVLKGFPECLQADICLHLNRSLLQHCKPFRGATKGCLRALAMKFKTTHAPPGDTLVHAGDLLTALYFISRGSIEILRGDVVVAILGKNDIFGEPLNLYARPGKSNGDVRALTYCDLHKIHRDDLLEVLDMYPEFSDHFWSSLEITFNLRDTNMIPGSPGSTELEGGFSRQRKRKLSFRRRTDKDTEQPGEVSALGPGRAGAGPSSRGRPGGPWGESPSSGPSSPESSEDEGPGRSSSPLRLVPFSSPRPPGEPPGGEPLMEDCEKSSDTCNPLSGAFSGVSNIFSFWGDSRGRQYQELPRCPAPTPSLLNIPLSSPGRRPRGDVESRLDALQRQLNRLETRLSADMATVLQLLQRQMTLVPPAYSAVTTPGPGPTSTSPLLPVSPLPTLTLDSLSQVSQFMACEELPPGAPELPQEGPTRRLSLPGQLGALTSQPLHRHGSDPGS
The test system of data set [11] is Calu-6. In words: Antitiumor activity against human Calu6 cells xenografted in NCr mouse assessed as tumor growth at 20 mg/kg, po bid dosed on day 13 to 32.
Data set [12] concerns Mus musculus. In words: Increase in pulmonary vascular permeability in NCr mouse lung assessed as induction of capillary leakage in at 20 mg/kg, po administered a single oral dose by Evans blue dye assay. Format: functional, organism-based. The gist of the method:
(§1)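 Female NCr nude mice (4 per cohort) given a single oral dose, 20 or 50 mg/kg, or vehicle (0.5% HPMC, 0.1% Tween 80). Evans blue dye (20 mg/kg) injected 1 h later. After 30 min, mice anesthetized and perfused with 0.9% saline; lung dye measured by spectrophotometry and normalized to vehicle-treated animals.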

Data set [13] has as its system Calu-6. In words: Increase in pulmonary vascular permeability in tumor of human Calu6 cells xenografted NCr mouse assessed as induction of capillary leakage in at 50 mg/kg, po by Evans blue dye assay. Format: functional, organism-based.
Data set [14] is described as follows: Clearance in beagle dog at 2 mg/kg, iv by LCMS/MS method. It counts as ADME, organism-based, Canis lupus familiaris. Particulars: in vivo.
The subject of data set [15] is COLO 205. In words: Increase in pulmonary vascular permeability in tumor of human COLO205 cells xenografted NCr mouse assessed as induction of capillary leakage in at 50 mg/kg, po by Evans blue dye assay. Format: functional, organism-based.
Data set [16] can be described thus: Cmax in beagle dog at 5 mg/kg, po by LCMS/MS method. It counts as ADME, organism-based, Canis lupus familiaris. Further details: dose 5 mg/kg, route oral. The conditions noted are these: in vivo.
Data set [17] is described as follows: Antitiumor activity against human Calu6 cells xenografted in NCr mouse assessed as tumor growth at 50 mg/kg, po bid dosed on day 11 to 33. Particulars: Calu-6, po, read-out: GI. It counts as functional. In a few lines: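 Calu6 xenografts in female NCr-nude mice, oral dosing twice daily. Schedules: 20 mg/kg BID on days 13-32, or 50 mg/kg BID on days 11-33. Vehicle (HPMC) controls n=20, treated n=14. Tumor volume compared with controls.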

The subject of data set [18] is Mus musculus. In words: Increase in pulmonary vascular permeability in NCr mouse lung assessed as induction of capillary leakage in at 50 mg/kg, po administered a single oral dose by Evans blue dye assay. Format: functional, organism-based. In a few lines:
as §1

Data set [19] can be described thus: Half life in beagle dog at 2 mg/kg, iv by LCMS/MS method. Format: ADME, organism-based, Canis lupus familiaris. Particulars: in vivo.
Data set [20] can be described thus: Volume of distribution at steady state in beagle dog at 2 mg/kg, iv by LCMS/MS method. The conditions noted are these: in vivo, read-out: Vdss. Format: ADME, organism-based, Canis lupus familiaris.
Data set [21] is described as follows: Oral bioavailability in beagle dog at 5 mg/kg by LCMS/MS method. Particulars: in vivo. It counts as ADME, organism-based, Canis lupus familiaris.
Data set [22] can be described thus: Half life in Han Wistar rat at 4 mg/kg, iv by LCMS/MS method. It counts as ADME, organism-based. Particulars: in vivo.
Data set [23] in a line: Volume of distribution at steady state in Han Wistar rat at 4 mg/kg, iv by LCMS/MS method. The conditions noted are these: in vivo, read-out: Vdss. It counts as ADME, organism-based.

As to `CCn1c([C@@H](C)NS(=O)(=O)c2ccc(C#N)nc2)nc2cnc(C(F)(F)F)cc21`, the half-life was 2.4 h in [1] and 4.9 h in data set [4]. Also, the Vd came out at 0.6 L/kg in [2] and 1.2 L/kg in data set [8]. Moreover, the outcome in data set [3] and in data set [7] was inactive. The clearance in [5] stood at 8 mL/min/kg; in [9], 2 mL/min/kg. Also, the bioavailability in [6] turned out to be 81%. In [10], this compound returned an IC50 greater than 200 µM. The “growth inhibition (GI)” value in [11] was “inactive”. Further, the result in data set [12] was Active.
Turning to `CCn1c([C@@H](C)NS(=O)(=O)c2ccc(C#N)nc2)nc2cnc(C3CC3)cc21`, the outcome in data set [13] and in data set [15] was inactive. Further, the clearance in data set [14] turned out to be 2 mL/min/kg. In [16], this compound came in with a Cmax of 10.7 µM. Moreover, the inhibition in vivo at 50 mg/kg in data set [17] was determined as 32%. In addition, the outcome in [18] was Active. The half-life in data set [19] was 4.6 h; in [22] it was 2.9 h. For the same compound, the values for the Vd in data set [20] and in data set [23] were 0.7 L/kg and 1.3 L/kg, respectively. In addition, the bioavailability in [21] came out at 71%.
